Assay results of several laboratories.
Compare with care: the assays were run in different laboratories.
Organism: Human immunodeficiency virus 1
Observed: viral replication

| Compound | mode | method | cell line | strain | time | quantity | value |
| --- | --- | --- | --- | --- | --- | --- | --- |
| OCc1cc(C(O)CNCCCCCCOCCCCc2ccccc2)ccc1O (stereo not shown) | inhibitor | – | TZM-bl | – | – | EC50 | 20 µM |
| O=c1oc2c(O)c(O)cc3c(=O)oc4c(O)c(O)cc1c4c23 | inhibitor | luciferase | TZM-bl | – | 48 h | IC50 | 18.8 µg/mL |
| CN1CC[C@H](c2c(O)cc(O)c3c(=O)cc(-c4ccccc4Cl)oc23)[C@H](O)C1 | inhibitor | – | human PBMC | – | 6 days | EC50 | 0.02 µM |
| Cc1cn([C@H]2C[C@H](N=[N+]=[N-])[C@@H](CO)O2)c(=O)[nH]c1=O | inhibitor | ELISA | human PBMC | NL43 | 7 days | IC50 | 0.005 µM |
| O=C(O)c1cc(F)cc(Cn2ccc3ccc(-c4ccc5ccn(Cc6cccc(OC(F)(F)F)c6)c5c4)cc32)c1 | inhibitor | – | – | BAL | – | IC50 | 1.4 µM |
| CC(C)C[C@H](NC(=O)[C@@H](NC(=O)[C@@H]1CCCN1C(=O)[C@@H](NC(=O)[C@H](CO)NC(=O)[C@@H](NC(=O)[C@H](CCC(N)=O)NC(=O)[C@@H]1CCCN1C(=O)[C@@H](NC(=O)[C@H](CCCCN)NC(=O)[C@H](CCCCN)NC(=O)[C@@H](NC(=O)[C@H](Cc1ccc(O)cc1)NC(=O)[C@H](CCCNC(=N)N)NC(=O)[C@@H](NC(=O)[C@@H](N)CC(C)C)C(C)C)[C@@H](C)O)C(C)C)C(C)C)[C@@H](C)O)[C@@H](C)O)C(=O)O | inhibitor | – | TZM-bl | – | – | IC50 | > 10 µM |
| O=[N+]([O-])c1cccc(-c2nc3c4cc(I)ccc4c4ccccc4c3[nH]2)c1 | inhibitor | – | human PBMC | – | 7 days | IC50 | 14.2 µM |
| O=c1cc(-c2ccccc2)oc2cc(O)cc(O)c12 | inhibitor | – | human PBMC | – | 6 days | EC50 | 9.2 µM |
| C[C@@H](O[C@H]1OCCN(Cc2n[nH]c(=O)[nH]2)[C@H]1c1ccc(F)cc1)c1cc(C(F)(F)F)cc(C(F)(F)F)c1 | inhibitor | ELISA | human PBMC | NL43 | 7 days | IC50 | 5.7 µM |
| O=c1cc(-c2ccc(O)cc2)oc2cc(O)cc(O)c12 | inhibitor | – | human PBMC | – | 6 days | EC50 | 5 µM |
| CCOC(=O)c1cccc(Cn2ccc3ccc(-c4ccc5ccn(Cc6cccc(C(=O)O)c6)c5c4)cc32)c1 | inhibitor | – | MAGI | BAL | – | IC90 | 28.9 µM |
| Cc1cn([C@H]2C[C@H](N=[N+]=[N-])[C@@H](CO)O2)c(=O)[nH]c1=O | inhibitor | – | CEM-GFP | – | 8 days | IC50 | 0.094 µg/mL |
| CC(C)(C)NC(=O)[C@@H]1C[C@@H]2CCCC[C@@H]2CN1C[C@@H](O)[C@H](Cc1ccccc1)NC(=O)[C@H](CC(N)=O)NC(=O)c1ccc2ccccc2n1 | – | – | MT2 | – | – | IC50 | 0.019 µM |
| COC(=O)c1cccc(Cn2ccc3ccc(-c4ccc5ccn(Cc6cccc(C(=O)O)c6)c5c4)cc32)c1 | inhibitor | – | MAGI | BAL | – | IC90 | 38.4 µM |
| O=C(O)c1cc(O)c(O)c(O)c1 | inhibitor | luciferase | TZM-bl | – | 48 h | IC50 | 0.36 µg/mL |
| C[N+](C)(C)CCCn1c(=O)c2cc(Br)c3c(=O)n(CCC[N+](C)(C)C)c(=O)c4c5[nH]c6ccccc6[nH]c5c(c1=O)c2c34 | – | – | TZM-bl | NL43 | 48 h | IC50 | > 5 µM |
